Published values pooled from the literature.
Compare with care: the assays were run in different laboratories.
PDK1: [Pyruvate dehydrogenase (acetyl-transferring)] kinase isozyme 1, mitochondrial (PDK1, Homo sapiens, UniProt Q15118)
AKT2: RAC-beta serine/threonine-protein kinase (AKT2, Homo sapiens, UniProt P31751)

| Structure (SMILES) | target | read-out | mode | method | tested at | endpoint | result |
| --- | --- | --- | --- | --- | --- | --- | --- |
| CNc1ncc2c(/C=C/C(=O)N3CCC(OC)CC3)nn(Cc3cccc(C(F)(F)F)c3)c2n1 | Vascular endothelial growth factor receptor 1 (FLT1, Homo sapiens, UniProt P17948) | enzyme activity | inhibitor | radiometric | 1 µM | remaining activity | 95% |
| Cc1cc(NC(=O)c2cccc(NC(=O)/C=C/CN(C)C)c2)ccc1Nc1nccc(-c2cccnc2)n1 | Mast/stem cell growth factor receptor Kit (KIT, Homo sapiens, UniProt P10721) | binding |  | competition with immobilised ligand | 1 µM | remaining binding | 4.1% |
| CC(=O)Nc1ccc(Oc2ccc(C(=O)C(Cl)Cl)cc2[N+](=O)[O-])cc1 | PDK1 | enzyme activity | inhibitor | ATP luminescence | 10 µM | inhibition | 22.7% |
| C=CC(=O)N1CCC(COCC(=O)N2CCN(c3nc(-c4cnc(N)nc4C(F)F)nc(N4CCOC[C@@H]4C)n3)CC2)CC1 | AKT2 | binding |  | competition with immobilised ligand | 1 µM | remaining binding | 100% |
| Cc1ncsc1-c1ccc(CNC(=O)[C@@H]2C[C@@H](O)CN2C(=O)[C@@H](NC(=O)CCCCCCCCNC(=O)CN2CCN(C(=O)c3ccc(Nc4nc(C5CC5)cn5c(-c6cn[nH]c6)cnc45)c(F)c3)CC2)C(C)(C)C)cc1 | Mitogen-activated protein kinase kinase kinase 19 (MAP3K19, Homo sapiens, UniProt Q56UN5) | cell-free assay |  | competition with immobilised ligand | 1 µM | inhibition | > 65% |
| O=C(c1ccc(Oc2ccc3c(c2)OCO3)c([N+](=O)[O-])c1)C(Cl)Cl | PDK1 | enzyme activity | inhibitor | ATP luminescence | 10 µM | inhibition | 20.3% |
| Cc1cc([C@@H](C)Nc2ccccc2C(=O)O)c2nc(N3CCC(F)(F)CC3)c(C#N)c(=O)n2c1 | Casein kinase I isoform gamma-2 (CSNK1G2, Homo sapiens, UniProt P78368) | binding |  | competition with immobilised ligand | 1 µM | remaining binding | 100% |
| COc1cc(-c2cncc3c2CN(C)Cc2cc(N4CCNCC4)ccc2-3)cc(OC)c1OC | AKT2 | enzyme activity | inhibitor |  | 1 µM | remaining activity | 132% |
| O=C(c1ccc(Oc2ccc3cc(Br)ccc3c2Cl)c([N+](=O)[O-])c1)C(Cl)Cl | PDK1 | enzyme activity | inhibitor | ATP luminescence | 10 µM | inhibition | 41.8% |
